Measurements as given in ChEMBL document CHEMBL3286189, “Discovery and SAR studies of a novel class of cytotoxic 1,4-disubstituted piperidines via Ugi reaction” (Eur J Med Chem, 2014).

What was measured:
[1] = Anticancer activity against human UACC62 cells; assay type: functional
Procedure, shortened: (§1)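 Assayed in the NCI Cancer-60 human tumour cell line panel, with activity read across several log-step concentrations.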

K562 = experiment: Anticancer activity against human K562 cells; assay type: functional
Procedure, shortened: (§2)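 Values come from the NCI 60-cell-line human tumour panel, run on a single analog. Cytostatic and cytotoxic responses were read for each cell line across graded molar concentrations of that compound.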

[2] = Anticancer activity against human HCT15 cells; assay type: functional; procedure, shortened: as §2
[3] = Anticancer activity against human UACC257 cells; assay type: functional; procedure, shortened: as §1
DU-145 = experiment: Anticancer activity against human DU145 cells; assay type: functional; procedure, shortened: as §2
HCT-116 = experiment: Anticancer activity against human HCT116 cells; assay type: functional; procedure, shortened: as §2
MDA-MB-435 = experiment: Anticancer activity against human MDA-MB-435 cells; assay type: functional; procedure, shortened: as §2
SNB-19 = experiment: Anticancer activity against human SNB19 cells; assay type: functional; procedure, shortened: as §2
RPMI-8226 = experiment: Anticancer activity against human RPMI8226 cells; assay type: functional; procedure, shortened: as §2
L1210 = experiment: Cytostatic activity against mouse L1210 cells assessed as inhibition of cell proliferation after 48 hrs by coulter counting analysis; assay type: functional, cell-based; conditions: Mus musculus, L1210, 48 h
Procedure, shortened: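 Anti-proliferative screen in murine leukemia L1210, human T-lymphocyte CEM and human cervix carcinoma HeLa cultures. The value reported is the IC50, the concentration that inhibits cell proliferation by 50%.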

[4] = Anticancer activity against human RXF393 cells; assay type: functional; procedure, shortened: as §2
786-0 = experiment: Anticancer activity against human 786-0 cells; assay type: functional; procedure, shortened: as §2
CAKI-1 = experiment: Cytostatic activity against human Caki1 cells assessed as inhibition of cell proliferation after 96 hrs by coulter counting analysis; assay type: functional, cell-based; conditions: CAKI-1, 96 h
Procedure, shortened: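 Anti-proliferative testing extended to human kidney Caki-1 and human liver Huh-7 tumour cells. The value reported is the IC50, the concentration that inhibits tumour cell growth by 50%.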

HT-29 = experiment: Anticancer activity against human HT-29 cells; assay type: functional; procedure, shortened: as §2
A549 = experiment: Anticancer activity against human A549/ATCC cells; assay type: functional; procedure, shortened: as §2
HL-60 = experiment: Anticancer activity against human HL60 (TB) cells; assay type: functional
Procedure, shortened: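 Run within the broad NCI-60 human tumour cell line panel screen of the National Cancer Institute.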

NCI-H322M = experiment: Anticancer activity against human NCI-H322M cells; assay type: functional; procedure, shortened: as §2
SR = experiment: Anticancer activity against human SR cells; assay type: functional; procedure, shortened: as §2
[5] = Anticancer activity against human OVCAR4 cells; assay type: functional; procedure, shortened: as §2
[6] = read-out: pLC50 (the source's name) (converted)

In the case of `CC(C)(C)OC(=O)N[C@@H](Cc1ccccc1)C(=O)N(Cc1ccccc1)C1(C(=O)NCc2ccccc2)CCN(Cc2ccccc2)CC1`, the GI50 ([1]; UACC-62) is reported as 2510 nM, the CC50 ([1]; UACC-62, read-out: pLC50 (the source's name) (converted)) is reported as over 100 µM and the TGI ([1]; UACC-62, read-out: pTGI (converted)) is reported as 7.94 µM. For the same compound, the GI50 (K562) was 3.39 µM, the CC50 (K562; [6]) was over 100 µM and the TGI (K562; read-out: pTGI) was over 100 µM. For the same compound, the GI50 ([2]; HCT-15) was 3.16 µM, the CC50 ([2]; HCT-15, read-out: pLC50 (the source's name) (converted)) was over 100 µM and the TGI ([2]; HCT-15, read-out: pTGI) was over 100 µM. For the same compound, the GI50 ([3]; UACC-257) was 2570 nM, the CC50 ([3]; UACC-257, read-out: pLC50 (the source's name) (converted)) was over 100 µM and the TGI ([3]; UACC-257, read-out: pTGI) was over 100 µM. For the same compound, the GI50 (DU-145) was 5.37 µM, the CC50 (DU-145; [6]) was over 100 µM and the TGI (DU-145; read-out: pTGI) was over 100 µM. The GI50 (HCT-116) was 2400 nM, the CC50 (HCT-116; [6]) was over 100 µM and the TGI (HCT-116; read-out: pTGI (converted)) was 10 µM. The GI50 (MDA-MB-435) was 3.02 µM, the CC50 (MDA-MB-435; [6]) was over 100 µM and the TGI (MDA-MB-435; read-out: pTGI) was over 100 µM. For the same compound, the GI50 (SNB-19) was 5.25 µM, the CC50 (SNB-19; [6]) was over 100 µM and the TGI (SNB-19; read-out: pTGI) was over 100 µM. It also gave a GI50 (RPMI-8226) of 2190 nM, a CC50 (RPMI-8226; [6]) of over 100 µM and a TGI (RPMI-8226; read-out: pTGI (converted)) of 6.92 µM. For the same compound, the IC50 (L1210) was 3.5 µM, the GI50 ([4]; RXF 393) was 3.09 µM and the CC50 ([4]; RXF 393, read-out: pLC50 (the source's name) (converted)) was over 100 µM. It also gave a TGI ([4]; RXF 393, read-out: pTGI) of over 100 µM, a GI50 (786-0) of 3.02 µM and a CC50 (786-0; [6]) of over 100 µM. For the same compound, the TGI (786-0; read-out: pTGI) was 43.7 µM, the IC50 (CAKI-1) was 9.5 µM and the GI50 (HT-29) was 2140 nM. For the same compound, the CC50 (HT-29; [6]) was 57.5 µM, the TGI (HT-29; read-out: pTGI (converted)) was 6.76 µM and the GI50 (A549) was 3.89 µM. For the same compound, the CC50 (A549; [6]) was over 100 µM, the TGI (A549; read-out: pTGI) was over 100 µM and the GI50 (HL-60) was 2510 nM. The CC50 (HL-60; [6]) was over 100 µM, the TGI (HL-60; read-out: pTGI (converted)) was 6.17 µM and the GI50 (NCI-H322M) was 9.33 µM. The CC50 (NCI-H322M; [6]) was over 100 µM, the TGI (NCI-H322M; read-out: pTGI) was over 100 µM and the GI50 (SR) was 2340 nM. For the same compound, the CC50 (SR; [6]) was over 100 µM, the TGI (SR; read-out: pTGI (converted)) was 7.59 µM and the GI50 ([5]; OVCAR-4) was 3.24 µM. It also gave a CC50 ([5]; OVCAR-4, read-out: pLC50 (the source's name) (converted)) of over 100 µM and a TGI ([5]; OVCAR-4, read-out: pTGI) of over 100 µM.
